WT yeast gro inh = growth inhibition of WT yeast, mitochondrial fusion screen. 190,000 compounds, 2.1% hits. inhibition, % at 10 µM. mitochondrial fusion phenotypic screen, WT strain. AID 1362; in the data active = inhibition above about 58%; tested in S. cerevisiae
L major viab = inhibitors of Leishmania major promastigote growth; Leishmania major promastigotes, resazurin fluorescence viability; inhibition, % at 10 µM; 200,000 compounds, 9% hits; AID 1063; in the data active = inhibition above about 50%;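 note: promastigotes grown with compound for 44 hours at 28 °C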
RAM inhibit = inhibitors of the yeast RAM network | inhibition, % at 50 µM | AID 868 | 190,000 compounds, 1.8% hits | S. cerevisiae dse1pr::URA3 reporter, 5-FOA growth OD615, 2 d; analog-sensitive cbk1-as2 kinase mutant strain;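 active = inhibition above a set limit, 3 SD over mean compound inhibition, cut at about 8.4% in these data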;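 note: inhibition rescues growth on 5-FOA so higher OD means more RAM inhibition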
ABCG2 block = blocks JC-1 efflux by human ABCG2 transporter; Q9UNQ0; IgMXP3 cells, flow cytometry; inhibition, % at 6.6 µM; 190,000 compounds, 0.1% hits;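 active = inhibition above 80%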
Target sequence (Q9UNQ0 whole entry, looked up): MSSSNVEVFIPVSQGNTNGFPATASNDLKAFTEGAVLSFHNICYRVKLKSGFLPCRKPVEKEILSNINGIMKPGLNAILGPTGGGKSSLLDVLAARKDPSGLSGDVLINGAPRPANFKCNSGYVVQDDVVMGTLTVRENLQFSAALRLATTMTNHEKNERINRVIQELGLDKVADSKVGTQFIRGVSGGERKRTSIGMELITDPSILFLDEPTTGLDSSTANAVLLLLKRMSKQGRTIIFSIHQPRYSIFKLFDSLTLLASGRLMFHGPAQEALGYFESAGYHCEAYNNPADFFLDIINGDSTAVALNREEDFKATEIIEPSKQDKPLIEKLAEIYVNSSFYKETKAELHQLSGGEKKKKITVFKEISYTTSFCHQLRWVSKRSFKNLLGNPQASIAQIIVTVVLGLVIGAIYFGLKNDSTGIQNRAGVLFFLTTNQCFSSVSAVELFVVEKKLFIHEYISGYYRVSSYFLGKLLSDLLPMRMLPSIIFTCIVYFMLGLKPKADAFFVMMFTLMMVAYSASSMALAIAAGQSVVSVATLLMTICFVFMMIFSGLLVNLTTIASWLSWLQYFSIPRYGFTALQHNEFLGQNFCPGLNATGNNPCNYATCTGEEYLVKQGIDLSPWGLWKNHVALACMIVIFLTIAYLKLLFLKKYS
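material = IgMXP3 (ABCG2) plus far-red-tagged CCRF-Adr (ABCB1) cells | amount = 3 million cells/mL, equal mix of both lines | also added = JC-1 transporter substrate | dosing = one concentration, 6.6 µM final | schedule = 10 min at 25 °C | measured by = flow cytometric JC-1 green MFI at 530 nm | read-out basis = percent efflux inhibition, scaled nicardipine 100% to DMSO 0%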
ABCB1 inh = inhibitors of human ABCB1 transporter, ABCG2 counter-screen | P08183 | CCRF-Adr cells, JC-1 efflux, flow cytometry | inhibition, % at 6.6 µM | 190,000 compounds, 0.067% hits | AID 1326; in the data active = inhibition above about 40%;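 note: higher value means more JC-1 retained so stronger ABCB1 efflux block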
Each line names hits and unclear results; the compound was inactive in the other large screens. Only some compounds are listed: those with a hit (about 12% of all), similar ones and a draw of the others.

CCOc1ccc(CN2CCN(Cc3[nH]c4ccc(OC)cc4c3C)CC2CCO)cc1 (centres undefined)	L major viab 56.5
CCCCn1c(SCC(=O)N2c3ccccc3Sc3ccccc32)nc2c1c(=O)n(C)c(=O)n2C	L major viab 77.7
CCCCOC(=O)CSc1nnc(-c2ccc(Cl)cc2Cl)o1	WT yeast gro inh 60
CN1CCC(OC(=O)c2ccc(Br)cc2)CC1	L major viab 85 (no result: WT yeast gro inh, RAM inhibit, ABCG2 block, ABCB1 inh)
CCc1c(C)[nH]c2nc3ccccc3n2c1=O	L major viab 94
CCOCCCNC(=O)CSc1nc2nc(C)c(Cc3ccccc3)c(C)n2n1	none
NS(=O)(=O)c1ccc(N2N=C(c3ccccc3)CC2c2ccc(F)cc2)cc1 (centres undefined)	WT yeast gro inh 70.7, L major viab 98.3
Nc1c2c(nc3ccn(Cc4ccccc4)c(=O)c13)CCC2	L major viab 89
COC(=O)c1ccc(C2N=C(c3cccs3)CC(c3ccccc3O)N2)cc1 (centres undefined)	WT yeast gro inh 62
COc1ccc2c(CC(=O)NC3CCCc4ccccc43)coc2c1 (centres undefined)	none
CN(C)CCNC(=S)NC1CCCCC1	none
Cc1ccn2c(NC(=O)C(C)(C)Oc3ccc(Cl)cc3)c(-c3cccs3)nc2c1	none
CCCCC(=O)Nc1ccc(C(=O)NNC(=O)CCCOc2ccc(Cl)cc2Cl)cc1	none
CC(C)n1nnnc1SCC(=O)Nc1ccccc1N1CCOCC1	none (no result: L major viab)
CCN(CC)S(=O)(=O)c1ccc(-c2ccc(S(=O)(=O)N(CC)CC)cc2)cc1	none
CCOC(=O)C1=NNC2(c3ccc(Cl)cc3)C(=O)N(c3ccc(C)cc3)C(=O)C12 (centres undefined)	RAM inhibit 11.2
CC1(C)CC(=O)C(C=Nc2ccc3[nH]ncc3c2)=C(O)C1	WT yeast gro inh 84
O=C(NCC1COc2ccccc2O1)c1ccc(NC(=O)c2ccco2)cc1 (centres undefined)	L major viab 55
COc1cc(/C=N/OCC(=O)NC2CCCCC2)ccc1OCc1ccccc1	none
COc1ccc(N2CCN(CCNC(=O)CCS(=O)(=O)c3cccc4nsnc34)CC2)cc1	none
CCOc1ccc(C(C)NC(=O)Nc2ccccc2C(=O)OC)cc1 (centres undefined)	none
COc1cccc(/C=C/C(=O)Nc2cccc(C(C)=O)c2)c1OC	none
CC(NC(=O)C1CCC(CNS(=O)(=O)c2ccccc2)CC1)c1ccc2c(c1)OCCO2 (centres undefined)	none
O=C(Nc1cccc(NC(=O)c2ccco2)c1)c1ccc2c(c1)OCCO2	L major viab 51
Nc1cc(C(=O)c2ccccc2)ccc1[N+](=O)[O-]	none
Cc1cccc(N2CCN(Cc3cnc(Cl)s3)CC2C)c1 (centres undefined)	L major viab 78
O=C(CN1CCN(c2ccc(O)cc2)CC1)NC(c1ccccc1)c1ccccc1	L major viab 84
Cc1cc(C)nc(N2CCCC(C(=O)NCc3cccs3)C2)n1 (centres undefined)	WT yeast gro inh 70.0
Cc1nn2c([nH]c(=O)c3ccccc32)c1C=O	none
Cc1nc(Nc2ccc(C(=O)O)cc2)sc1-c1ccccc1	none
Cc1ccc(OCC(=O)N/N=C\c2ccncc2)c(C)c1	none
CCn1c(=O)n(CC)c2cc(S(=O)(=O)Nc3cc(C)cc(C)c3C#N)ccc21	none (no result: WT yeast gro inh)
CCOc1cc(CNCCO)cc(Br)c1OCc1ccc(Cl)cc1Cl	L major viab 101
O=C(COC(=O)Cc1ccccc1F)Nc1cc(S(=O)(=O)N2CCOCC2)ccc1N1CCCC1	none
COc1ccc(NC(C#N)c2ccccc2OCc2ccccc2)cc1 (centres undefined)	none
CC(c1ccco1)N(C(=O)c1ccccc1NS(=O)(=O)c1cc([N+](=O)[O-])ccc1Cl)c1ccccn1 (centres undefined)	L major viab 51
CC1CCN(Cc2c(O)ccc3c(=O)c(-c4nc5ccccc5s4)c(N)oc23)CC1	L major viab 60
CS(=O)(=O)N(CC(=O)Nc1ccccc1Sc1ccccc1)c1ccc(F)cc1	L major viab 76
Cc1ccc(Nc2nc(N)nc(CSc3nc4ccccc4s3)n2)cc1	WT yeast gro inh 86, RAM inhibit 9.8
COc1ccc(C(c2nnnn2Cc2ccc(F)cc2)N2CCN(c3ccc(OC)cc3)CC2)cc1 (centres undefined)	L major viab 94.4
COc1ccc(NC(=S)N2CCN(C/C=C/c3ccccc3)CC2)c(OC)c1	none
CN(CC(O)COc1ccc(S(=O)(=O)N2CCOCC2)cc1)C1CCCCC1 (centres undefined)	L major viab 96.6
CC(C)c1ccccc1NC(=O)COc1ccc(C(=O)NCCc2ccccc2)cc1	L major viab 71
COc1ccc2c(=O)c3c(=O)n(Cc4ccco4)c(-c4ccccc4)nc3oc2c1	L major viab 62
O=C(CCCn1cnc([N+](=O)[O-])n1)Nc1cc(Cl)ccc1O	L major viab 71.6
CCOc1cc(C(=S)N2CCOCC2)ccc1OS(=O)(=O)c1ccccc1[N+](=O)[O-]	none
CC(O)CNCCCCOc1ccc(OCc2ccccc2)cc1 (centres undefined)	L major viab 96.9
CCOC(=O)Cc1csc(NC(=O)CCN2C(=O)c3ccccc3C2=O)n1	none
O=C(c1cnn(-c2ccccc2)c1)c1ccc2ccccc2c1O	RAM inhibit 10
CCOc1cccc(/C=N/NC(=S)Nc2ccccc2[N+](=O)[O-])c1O	L major viab 94.9
CC(=O)Nc1ccc(-c2cc(NC(C)=O)n(-c3ccccc3)n2)cc1	none
COc1ccccc1OC(=O)c1cc(Cl)nc2ccccc12	none
O=C(CCN1CCN(c2ccccc2)CC1)N/N=C/c1ccccc1O	L major viab 98
COC(=O)c1ccc(-c2ccco2)n1Cc1ccccc1Cl	none
CS(=O)(=O)N1CCC(C(=O)N2CCN(Cc3ccccc3)CC2)CC1	none
O=Nc1ccc(NOC(=O)c2ccccc2Br)cc1	WT yeast gro inh 58.7, L major viab 73.1
CCOc1ccc(N(CC(=O)N/N=C/c2ccc(OC(C)C)cc2)S(C)(=O)=O)cc1	none
Cc1ccc[n+](-c2[nH]c(=O)sc2/C=N/NC(=O)c2ccccc2[O-])c1	none
CCCCCCCCCCSc1n[nH]c(N)n1	none
O=C(c1ccc(CNS(=O)(=O)c2ccccc2)cc1)N1CCN(Cc2ccccc2)CC1	L major viab 72
CC(C)N(C(=O)C(=O)c1cccn1-c1ccccc1C#N)C(C)C	none
Cc1ccc2c(CN3CCN(Cc4ccc5c(c4)OCO5)CC3)cc(=O)oc2c1C	L major viab 73.4
COC(=O)c1ccccc1NC(=S)NC(=O)COc1ccc(C(C)C)cc1	RAM inhibit 9.2
CC(C)CC(=O)Nc1ccc(C(=O)NNC(=S)NC(=O)C2CCCCC2)cc1	RAM inhibit 8.4
O=C(COC(=O)/C=C/c1cccs1)NC1CC1	none
Cn1cc(Br)c(C(=O)Nc2ncc(Br)s2)n1	none
Cc1ccc(NC(=O)C2SC(=Nc3ccccc3)C(C(=O)Nc3ccc(Cl)cc3)=C2N)cc1 (centres undefined)	WT yeast gro inh 66.0

Compound activity from PubChem.
